The results in this text go back to the M2OR odorant receptor database.

The structures appear in SMILES notation.

What all share (conditions): stereoisomer not certain
Test [1] addresses T1, UniProt Q8VGZ2.
T1 sequence (whole entry): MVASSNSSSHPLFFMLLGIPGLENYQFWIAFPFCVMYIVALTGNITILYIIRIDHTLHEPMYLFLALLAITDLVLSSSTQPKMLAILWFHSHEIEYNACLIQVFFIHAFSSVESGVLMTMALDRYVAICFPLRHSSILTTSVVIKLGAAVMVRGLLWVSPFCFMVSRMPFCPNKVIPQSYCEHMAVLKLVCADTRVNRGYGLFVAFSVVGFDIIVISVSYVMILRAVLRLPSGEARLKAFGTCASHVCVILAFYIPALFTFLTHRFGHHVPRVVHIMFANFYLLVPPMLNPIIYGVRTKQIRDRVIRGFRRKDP
In a few lines:
(§1)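 Each receptor–molecule pair is labelled responsive or non-responsive (inactive) according to whether the original authors judged the measured signal statistically different from baseline. The data were taken from the main text and supplementary material of published papers and checked for typos and inconsistencies. Assay methods differed by source, with transient luciferase assays in mammalian cell lines being common.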

Test [2] has as its target T2, UniProt Q8VGZ7.
T2 sequence (whole entry): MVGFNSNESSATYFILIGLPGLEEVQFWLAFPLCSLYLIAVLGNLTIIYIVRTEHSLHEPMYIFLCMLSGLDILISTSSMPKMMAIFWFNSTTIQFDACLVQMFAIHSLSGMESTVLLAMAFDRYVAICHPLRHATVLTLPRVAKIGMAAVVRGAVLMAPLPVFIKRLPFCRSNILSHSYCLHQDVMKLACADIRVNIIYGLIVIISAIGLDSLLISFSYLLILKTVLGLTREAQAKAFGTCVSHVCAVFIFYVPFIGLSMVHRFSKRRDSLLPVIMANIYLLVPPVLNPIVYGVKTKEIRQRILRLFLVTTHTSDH
In short, it runs like this: as §1

For test [3], the target named is T3, UniProt Q8VH16.
T3 sequence (whole entry): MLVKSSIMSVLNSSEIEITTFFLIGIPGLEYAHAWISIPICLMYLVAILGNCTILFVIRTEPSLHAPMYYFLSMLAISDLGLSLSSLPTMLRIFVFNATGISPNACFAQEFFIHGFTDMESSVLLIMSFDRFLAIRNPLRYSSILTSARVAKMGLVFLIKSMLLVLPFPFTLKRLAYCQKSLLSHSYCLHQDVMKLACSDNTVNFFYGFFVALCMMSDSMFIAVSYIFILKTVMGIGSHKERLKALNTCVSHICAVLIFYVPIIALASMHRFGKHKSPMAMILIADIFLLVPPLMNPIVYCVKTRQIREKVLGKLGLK
In short, it runs like this: as §1

Test [4] deals with T4, UniProt Q8VH20.
T4 sequence (whole entry): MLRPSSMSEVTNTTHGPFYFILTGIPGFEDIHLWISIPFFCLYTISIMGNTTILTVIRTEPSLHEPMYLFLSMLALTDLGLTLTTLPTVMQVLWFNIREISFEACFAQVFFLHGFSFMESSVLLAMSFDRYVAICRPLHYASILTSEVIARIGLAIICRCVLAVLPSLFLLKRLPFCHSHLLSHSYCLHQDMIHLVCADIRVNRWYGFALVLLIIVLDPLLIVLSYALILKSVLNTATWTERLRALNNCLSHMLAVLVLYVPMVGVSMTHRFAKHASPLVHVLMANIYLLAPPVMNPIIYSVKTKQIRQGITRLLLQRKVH
In short, it runs like this: as §1

Test [5] has as its target T5, UniProt Q8VH21.
T5 sequence (whole entry): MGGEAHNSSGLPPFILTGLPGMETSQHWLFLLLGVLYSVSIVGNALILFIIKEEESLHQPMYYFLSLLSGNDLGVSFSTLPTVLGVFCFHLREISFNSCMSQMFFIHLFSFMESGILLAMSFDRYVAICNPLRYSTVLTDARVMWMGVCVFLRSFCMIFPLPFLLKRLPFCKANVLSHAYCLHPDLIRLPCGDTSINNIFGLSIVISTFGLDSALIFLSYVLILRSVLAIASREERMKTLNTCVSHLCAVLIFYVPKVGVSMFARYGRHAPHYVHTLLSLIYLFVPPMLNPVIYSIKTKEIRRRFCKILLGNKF
In short, it runs like this:
as §1

Test [6] deals with T6, UniProt Q920P1.
T6 sequence (whole entry): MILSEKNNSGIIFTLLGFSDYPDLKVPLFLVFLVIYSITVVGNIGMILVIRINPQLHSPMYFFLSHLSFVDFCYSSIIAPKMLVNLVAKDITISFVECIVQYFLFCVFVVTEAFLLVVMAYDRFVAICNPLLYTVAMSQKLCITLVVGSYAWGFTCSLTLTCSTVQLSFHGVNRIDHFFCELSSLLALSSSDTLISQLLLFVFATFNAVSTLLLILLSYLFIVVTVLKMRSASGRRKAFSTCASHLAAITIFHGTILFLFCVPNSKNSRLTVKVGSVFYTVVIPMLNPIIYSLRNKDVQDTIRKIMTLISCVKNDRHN
In a few lines: as §1
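Note: active if original authors judged signal statistically different from baseline.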

For `C=CC(C)=CCC=C(C)CCC=C(C)C`, the “odorant receptor agonist call” value in test [1], in test [2], in test [3], in test [4] and in test [5] was “inactive” throughout.

Regarding `COc1cc(C=O)cc(OC)c1O`, the “odorant receptor agonist call” value in test [6] was “inactive”.

Regarding `C=C(C)C1CC=C(C)CC1` (stereo not drawn), the “odorant receptor agonist call” value in test [1], in test [2], in test [3], in test [4] and in test [5] was “inactive” throughout.

Take `O=C(O)CCCCCCCCC(=O)O`: the “odorant receptor agonist call” value in test [1], in test [2], in test [3], in test [4] and in test [5] was “inactive” each time.

`CCCCCCC(C)O` (stereo not drawn): the “odorant receptor agonist call” value in test [1], in test [2], in test [3], in test [4] and in test [5] was “inactive” in each case.

For `CCc1ncc(C)nc1CC`, the “odorant receptor agonist call” value in test [1], in test [2], in test [3], in test [4] and in test [5] was “inactive” each time.

On to `Cc1ccccc1OC(=O)C(C)C`, for which the “odorant receptor agonist call” value in test [1], in test [2], in test [3], in test [4] and in test [5] was “inactive” throughout.

With `OCC=Cc1ccccc1`, the “odorant receptor agonist call” value in test [1], in test [2], in test [3], in test [4] and in test [5] was “inactive” each time.

For `COc1ccccc1`, the “odorant receptor agonist call” value in test [1], in test [2], in test [3], in test [4] and in test [5] was “inactive” in each case.

As to `CCCCCC(C)O` (stereo not drawn), the “odorant receptor agonist call” value in test [1], in test [2], in test [3], in test [4] and in test [5] was “inactive” in each case.

Turning to `C=C(CC)CCCC(C)(C)O`, the “odorant receptor agonist call” value in test [1], in test [2], in test [3], in test [4] and in test [5] was “inactive” throughout.

As for `CC(C=O)Cc1ccc(C(C)(C)C)cc1` (stereo not drawn), in test [6], the “odorant receptor agonist call” value was “inactive”.

On to `CC(=O)OCc1ccc2c(c1)OCO2`, for which the “odorant receptor agonist call” value in test [1], in test [2], in test [3], in test [4] and in test [5] was “inactive” throughout.

With `CC(C)CS`, the “odorant receptor agonist call” value in test [1], in test [2], in test [3], in test [4] and in test [5] was “inactive” throughout.

`CCCCCCCCCC=CC=O`: the “odorant receptor agonist call” value in test [1], in test [2], in test [3], in test [4] and in test [5] was “inactive” throughout.

On to `CC=C(C)C=O`, for which the “odorant receptor agonist call” value in test [1], in test [2], in test [3] and in test [4] was “inactive” throughout. Besides, the “odorant receptor agonist call” value in test [5] is “active”.

In the case of `CCc1ccc(O)c(OC)c1`, the “odorant receptor agonist call” value in test [6] is “inactive”.

For `CCCCCOC(=O)CCC`, the “odorant receptor agonist call” value in test [1], in test [2], in test [3], in test [4] and in test [5] was “inactive” throughout.

Regarding `CC(=O)C=CC1=C(C)CCCC1(C)C`, the “odorant receptor agonist call” value in test [1], in test [2], in test [3], in test [4] and in test [5] was “inactive” throughout.
